# Assay outcomes as filed in PubChem BioAssay.
# An excerpt weighted towards active compounds, which were near 3% of everything screened.
# 5HT1E ag – 5-HT1E (human) receptor agonism. P28566. CHO 5-HT1E Ga15 NFAT-bla reporter, FRET; 0% DMSO wells, 100% control agonist wells. activation, % at 6 µM. 65,000 tested, 0.69% active. AID 574;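 active = activation above a set limit, the screen-wide mean activation plus 3 SD, cut at about 8.5% in these data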;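 note: 100% = positive control agonist at 1 µM giving full maximal response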
# HTR1A agonist – activates the human 5-HT1a serotonin receptor | 65,000 tested, 0.56% active | AID 567 | activation, % at 10 µM | CHO 5-HT1a Ga15 NFAT-bla reporter, FRET ratio; 0% basal, 100% maximal reference agonist;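 active = activation above the screen-wide mean activation plus 3 SD, cut at about 19% in these data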;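 note: 0% = DMSO wells and 100% = 5-CT at EC100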
# S1P1 ag-PAM – agonists and agonism potentiators of human S1P1 receptor; P21453; S1P1 CRE-bla cells, forskolin, beta-lactamase FRET, potentiator mode; S1P1 agonist co-added at EC20, 2 nM; 100% = saturating reference agonist, 0% = basal; activation, % at 9.5 µM; 56,000 tested, 0.57% active; AID 449;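 active = activation above a cutoff set at the mean activation of all tested compounds plus 3 SD, cut at about 54% in these data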;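 note: forskolin at 4 µM as EC80 and the EC20 agonist is SEW2871; 100% = SEW2871 at its EC100 plus forskolin at EC80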
# Target sequence (P21453 whole entry, looked up): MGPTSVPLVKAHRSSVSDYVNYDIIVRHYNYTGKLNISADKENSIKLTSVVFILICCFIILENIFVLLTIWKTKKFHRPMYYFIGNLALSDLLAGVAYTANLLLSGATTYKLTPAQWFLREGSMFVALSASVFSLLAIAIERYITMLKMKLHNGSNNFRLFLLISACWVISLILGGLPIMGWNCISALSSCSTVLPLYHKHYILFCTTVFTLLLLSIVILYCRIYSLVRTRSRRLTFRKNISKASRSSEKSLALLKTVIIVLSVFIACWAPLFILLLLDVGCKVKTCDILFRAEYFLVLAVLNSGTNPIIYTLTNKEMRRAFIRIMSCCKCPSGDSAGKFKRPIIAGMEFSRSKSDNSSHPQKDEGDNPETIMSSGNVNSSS
# 5HT1a antag – antagonists of human 5-HT1a serotonin receptor. inhibition, % at 10 µM. P08908. 62,000 tested, 0.68% active. CHO 5-HT1a Ga15 NFAT-bla reporter, antagonist mode;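 active = inhibition above the mean of all tested compounds plus 3 SD, cut at about 43% in these data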;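 note: receptor stimulated by 5-CT agonist at 100 nM near EC80; beta-lactamase reporter measured by ratiometric fluorescence of a cleavable substrate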
# S1P3 ag – agonists of human S1P3 receptor. Q99500. S1P3 NFAT-BLA reporter cells, agonism, FRET ratio; relative to 1 µM S1P, basal subtracted. activation, % at 4.5 µM. 60,000 tested, 0.1% active. AID 373;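 active = activation above the screen-wide mean plus 3 SD, cut at about 4.5% in these data, passing the limit was not always enough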
#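 material = human S1P3 NFAT-BLA reporter CHO cells | schedule = 4 h compound at 37 °C, 2 h substrate at RT | measured by = fluorescent BLA substrate, ex 405 nm, em 460/535 nm ratio | controls = 1 µM S1P reference | replication = primary once, confirmation triplicate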
# HTR1E antagonist – 5-HT1E (human) receptor antagonism | CHO 5-HT1E Ga15 NFAT-bla reporter, FRET, antagonist | 65,000 tested, 0.99% active | inhibition, % at 6 µM | AID 571 | P28566;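 active = inhibition above a set limit, the mean inhibition across every tested compound plus 3 SD, cut at about 29% in these data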;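 note: signal is the 460 over 535 nm emission ratio of beta-lactamase substrate; 0% = agonist plus DMSO wells and 100% = wells without agonist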
# * marks the source's active call; other numbers are inactive results; x = no result shown.
SMILES,5HT1E ag,HTR1A agonist,S1P1 ag-PAM,5HT1a antag,S1P3 ag,HTR1E antagonist
Cc1cc(C(=O)CSc2nnc(-c3ccco3)o2)c(C)n1CC1COc2ccccc2O1 (centres undefined),1,30*,17,-1,-1,-1
CCCC(=O)NC(c1ccco1)c1cc(Cl)c2cccnc2c1O (centres undefined),-1,-5,28,29,-2,5
CCn1c(COc2ccc(C)cc2)nnc1SCC(=O)Nc1ccc2c(c1)OCCO2,-1,0,-11,-8,0,-6
CC(=O)Nc1ccccc1Sc1ccccc1,-1,-2,-22,22,-1,32*
O=C(CN1CCc2ccccc2C1)c1cccs1,0,0,-2,10,0,3
COC(=O)c1c(C(=O)OC)c2ccncn2c1Cl,0,-2,x,-10,x,0
COC(=O)/C(=C1/Oc2cc(C)oc(=O)c2S1)C(F)(F)F,0,-1,48,x,-9,78*
CCCOc1ccc2oc(=O)c3c(c2c1)CCCN3C(=O)CN(C)Cc1ccccc1,1,-2,-7,5,-1,-5
O=C(c1ccccc1)c1ccc(OCC(O)CN2CCCCC2)cc1 (centres undefined),0,-3,x,0,0,-2
COc1cc2c(cc1OC)C1=C(C#N)CCC(=O)N1CC2,0,0,x,8,1,49*
CCOCC(=O)N1CCc2ccccc21,0,24*,-4,6,0,4
CN(C)c1ccc(-c2nn3c(-c4ccccc4Cl)nnc3s2)cc1,2,3,-53,45*,-1,75*
COC(=O)CCCCCC(CCC(=O)OC)NC(C)=O (centres undefined),0,-2,14,1,-2,-1
COC(=O)CN(c1ccc(OC)cc1)S(=O)(=O)c1ccc(OC)c(OC)c1,1,20*,x,0,2,4
CC(C)(C)OC(=O)N[C@@H](Cc1ccccc1)c1nnc(S(=O)(=O)Cc2ccccc2)o1,1,-3,86*,78*,0,55*
CC1(C)CC(=O)C(C=Nc2ccc(Cl)cn2)=C(O)C1,-1,-1,7,x,-5,6
Cc1nnc(SCC(=O)Nc2nc3c(s2)CC(C)CC3)s1 (centres undefined),0,-1,26,-3,0,4
NC(=O)c1cc2ccc(O)cc2oc1=NCc1ccccc1,26*,86*,-153,-207,3,-22
c1ccc2c(-c3nc4ncccc4o3)cccc2c1,-1,-1,21,25,-1,5
CCc1nc(NCc2ccco2)c2oc3ccccc3c2n1,0,-1,x,2,x,34*
O=C(CSC1=NCCS1)Nc1ccnc2ccccc12,1,-1,109*,18,-3,18
O=C(Nc1cccc(Cl)c1)N1CCN(c2ncccn2)CC1,-2,-2,-1,-7,0,-5
CC(=O)Nc1ccc(S(=O)(=O)N2CCSC2C(=O)O)cc1 (centres undefined),-1,-3,x,8,x,-2
CCc1nc(SCC(=O)Nc2nccs2)c2oc3ccccc3c2n1,4,1,-60,2,0,38*
CCOC(=O)c1oc2ccccc2c1NC(=O)c1cccc(OC)c1OC,0,-2,-52,33,0,34*
SMILES,5HT1E ag,HTR1A agonist,S1P1 ag-PAM,5HT1a antag,S1P3 ag,HTR1E antagonist
CCc1nc(N)c(C#N)c(-c2ccncc2)c1C,1,1,-36,-13,-1,5
CCOC(=O)c1ccc2c(c1)nc(SCC(=O)N1CCCCC1)n2CC,0,-1,15,1,-1,10
CCN(CCCNC(=O)COc1cc(=O)n(C)c2ccccc12)c1cccc(C)c1,24*,0,-31,1,0,-12
COCCNC(=O)c1cn(C)c(=O)c2cc(OC)c(OC)cc12,-1,0,x,11,x,5
O=c1cc(-c2c(F)c(F)c(F)c(F)c2F)oc2c(F)c(F)c(F)c(F)c12,-2,-10,x,99*,x,102*
Cc1nc2ncnn2c(N2CCN(c3cccc(C(F)(F)F)c3)CC2)c1C,0,1,59,0,-1,2
Cc1c(C(=O)NCc2cccnc2)oc2ccccc12,0,-1,-3,-10,-1,33*
COC(=O)c1ccc(OCC2c3cc(OC)c(OC)cc3CCN2C(=O)C2CC2)cc1 (centres undefined),0,2,x,23,x,34*
O=C(Nc1ccccc1NC(=O)c1c(F)c(F)c(F)c(F)c1F)c1c(F)c(F)c(F)c(F)c1F,1,2,-14,27,-1,30*
O=C(CSC1=NCCN1)C1COc2ccccc2O1 (centres undefined),-1,-1,5,11,0,-8
c1cnn(-c2nc(N3CCOCC3)nc(N3CCOCC3)n2)c1,0,-1,0,15,-2,-39
O=C(CN1CCC(NC(=O)c2ccccc2)CC1)NCc1ccccc1F,0,-2,-6,3,-1,-5
O=C(CN1CCN(c2ncccn2)CC1)Nc1ccccc1-n1cccc1,1,2,x,-6,x,2
Cc1ccc(C)c(N2CCN(c3ncnc4c3cnn4-c3ccccc3)CC2)c1,1,0,-25,9,0,-12
COc1ccc(CCNC(=O)C2CCCN(Cc3nc(-c4ccccc4C)oc3C)C2)cc1OC (centres undefined),0,33*,-29,-3,0,-8
COc1ccc(C2=Nn3c(nnc3-c3ccccn3)SC2)cc1OC,1,0,-20,x,2,39*
COc1ccccc1NC(=O)CCn1c(=O)sc2ccccc21,1,-1,x,-4,x,-8
CN(CCC#N)CC(=O)Nc1ccc(NC(=O)CN(C)CCC#N)cc1,-1,-1,-15,9,0,-3
Cc1c(Cc2ccccc2)c(=O)oc2c(CN(C)C)c(O)c(Cl)cc12,8,20*,-64,-44,2,-9
